{"source": "ChEMBL document CHEMBL1275561", "about": "“In vitro activities of doripenem, a new broad-spectrum carbapenem, against recently collected clinical anaerobic isolates, with emphasis on the Bacteroides fragilis group” (2008)", "type_in_all_cases": "functional", "key": {"Clostridioides difficile": {"tested_on": "Clostridioides difficile", "test": "Antimicrobial activity against Clostridium difficile by agar dilution method"}, "Clostridium perfringens": {"tested_on": "Clostridium perfringens", "test": "Antimicrobial activity against Clostridium perfringens by agar dilution method"}, "[Clostridium] innocuum [1]": {"tested_on": "[Clostridium] innocuum", "test": "Antimicrobial activity against Clostridium innocuum by agar dilution method"}, "[Clostridium] innocuum [2]": {"tested_on": "[Clostridium] innocuum", "test": "Antimicrobial activity against Clostridium innocuum assessed as resistant isolates by agar dilution method", "conditions": "pooled result: one value given for 4 cell lines, strains, targets or settings"}, "[3]": {"tested_on": "Clostridium paraputrificum", "test": "Antimicrobial activity against Clostridium paraputrificum by agar dilution method"}, "Clostridium subterminale": {"tested_on": "Clostridium subterminale", "test": "Antimicrobial activity against Clostridium subterminale by agar dilution method"}, "Clostridium tertium": {"tested_on": "Clostridium tertium", "test": "Antimicrobial activity against Clostridium tertium by agar dilution method"}, "Finegoldia magna [4]": {"tested_on": "Finegoldia magna", "test": "Antimicrobial activity against Finegoldia magna by agar dilution method", "outline": "(§1)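 Gram-positive anaerobes were tested by CLSI agar dilution on brucella agar enriched with 5% lysed defibrinated sheep blood and 1 μg/ml vitamin K1. Inoculum was log-phase growth at 0.5 McFarland, about 10^5 CFU/spot by replicator. Incubation was anaerobic, 37°C, 48 h. MIC was the lowest concentration with a marked growth change versus the drug-free plate. Eubacterium lentum ATCC 43055 was the control, and tests were repeated if it fell outside the CLSI range.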"}, "Finegoldia magna [5]": {"tested_on": "Finegoldia magna", "test": "Antimicrobial activity against Finegoldia magna assessed as resistant isolates by agar dilution method", "outline": "(§2)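 Agar dilution following CLSI on brucella agar with 5% lysed defibrinated sheep blood and 1 μg/ml vitamin K1, plates made on test day. Log-phase cells at 0.5 McFarland, about 10^5 CFU/spot by Steers replicator, 48 h anaerobic at 37°C. MIC read as the lowest concentration causing a marked growth change versus control. Resistance counted by CLSI anaerobe breakpoints. Eubacterium lentum ATCC 43055 served as control.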"}, "[6]": {"tested_on": "Peptoniphilus asaccharolyticus", "test": "Antimicrobial activity against Peptoniphilus asaccharolyticus by agar dilution method", "outline": "as §1"}, "[7]": {"tested_on": "Peptoniphilus asaccharolyticus", "test": "Antimicrobial activity against Peptoniphilus asaccharolyticus assessed as resistant isolates by agar dilution method", "conditions": "pooled result: one value given for 4 cell lines, strains, targets or settings", "outline": "as §2"}, "Parvimonas micra": {"tested_on": "Parvimonas micra", "test": "Antimicrobial activity against Micromonas micros by agar dilution method", "outline": "as §1"}, "Anaerococcus prevotii": {"tested_on": "Anaerococcus prevotii", "test": "Antimicrobial activity against Anaerococcus prevotii by agar dilution method", "outline": "as §1"}, "Peptostreptococcus sp.": {"tested_on": "Peptostreptococcus sp.", "test": "Antimicrobial activity against Peptostreptococcus sp. by agar dilution method", "outline": "(§3)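 Log-phase isolates were adjusted to 0.5 McFarland, and about 10^5 CFU/spot was delivered by Steers replicator. Plates were incubated anaerobically at 37°C for 48 h. MIC was the lowest concentration giving a marked growth change versus the control plate. Eubacterium lentum ATCC 43055 was the QC strain, with repeats when out of range.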"}, "Cutibacterium acnes [8]": {"tested_on": "Cutibacterium acnes", "test": "Antimicrobial activity against Propionibacterium acnes by agar dilution method", "outline": "as §3"}, "Cutibacterium acnes [9]": {"tested_on": "Cutibacterium acnes", "test": "Antimicrobial activity against Propionibacterium acnes assessed as resistant isolates by agar dilution method", "outline": "as §2"}, "Propionibacterium [10]": {"tested_on": "Propionibacterium", "test": "Antimicrobial activity against Propionibacterium sp. by agar dilution method", "outline": "as §3"}, "Propionibacterium [11]": {"tested_on": "Propionibacterium", "test": "Antimicrobial activity against Propionibacterium sp. assessed as resistant isolates by agar dilution method", "outline": "as §2"}}}
{"smiles": "Cc1ncc([N+](=O)[O-])n1CCO", "note": "[METRONIDAZOLE]", "values": [{"measurement": "MIC", "setting": "Clostridioides difficile", "value": 0.5, "unit": "µg/mL"}, {"measurement": "MIC50", "setting": "Clostridium perfringens", "value": 2, "unit": "µg/mL"}, {"measurement": "MIC90", "setting": "Clostridium perfringens", "value": 4, "unit": "µg/mL"}, {"measurement": "MIC50", "setting": "[Clostridium] innocuum [1]", "value": 2, "unit": "µg/mL"}, {"measurement": "MIC90", "setting": "[Clostridium] innocuum [1]", "value": 2, "unit": "µg/mL"}, {"measurement": "Activity", "setting": "[Clostridium] innocuum [2]", "value": 5.6, "unit": "%"}, {"measurement": "MIC50", "setting": "[3]", "value": 2, "unit": "µg/mL"}, {"measurement": "MIC90", "setting": "[3]", "value": 2, "unit": "µg/mL"}, {"measurement": "MIC50", "setting": "Clostridium subterminale", "value": 2, "unit": "µg/mL"}, {"measurement": "MIC90", "setting": "Clostridium subterminale", "value": 2, "unit": "µg/mL"}, {"measurement": "MIC50", "setting": "Clostridium tertium", "value": 2, "unit": "µg/mL"}, {"measurement": "MIC90", "setting": "Clostridium tertium", "value": 2, "unit": "µg/mL"}, {"measurement": "MIC", "setting": "Finegoldia magna [4]", "value": 0.5, "unit": "µg/mL"}, {"measurement": "MIC50", "setting": "Finegoldia magna [4]", "value": 0.5, "unit": "µg/mL"}, {"measurement": "MIC90", "setting": "Finegoldia magna [4]", "value": 0.5, "unit": "µg/mL"}, {"measurement": "Activity", "setting": "Finegoldia magna [5]", "value": 0, "unit": "%"}, {"measurement": "MIC50", "setting": "[6]", "value": 1, "unit": "µg/mL"}, {"measurement": "MIC90", "setting": "[6]", "value": 32, "unit": "µg/mL"}, {"measurement": "Activity", "setting": "[7]", "value": 34.1, "unit": "%"}, {"measurement": "MIC50", "setting": "Parvimonas micra", "value": 1, "unit": "µg/mL"}, {"measurement": "MIC90", "setting": "Parvimonas micra", "value": 32, "unit": "µg/mL"}, {"measurement": "MIC50", "setting": "Anaerococcus prevotii", "value": 1, "unit": "µg/mL"}, {"measurement": "MIC90", "setting": "Anaerococcus prevotii", "value": 32, "unit": "µg/mL"}, {"measurement": "MIC50", "setting": "Peptostreptococcus sp.", "value": 1, "unit": "µg/mL"}, {"measurement": "MIC90", "setting": "Peptostreptococcus sp.", "value": 32, "unit": "µg/mL"}, {"measurement": "MIC50", "setting": "Cutibacterium acnes [8]", "value": 32, "unit": "µg/mL"}, {"measurement": "MIC90", "setting": "Cutibacterium acnes [8]", "value": 32, "unit": "µg/mL"}, {"measurement": "Activity", "setting": "Cutibacterium acnes [9]", "value": 94.4, "unit": "%"}, {"measurement": "MIC50", "setting": "Propionibacterium [10]", "value": 32, "unit": "µg/mL"}, {"measurement": "MIC90", "setting": "Propionibacterium [10]", "value": 32, "unit": "µg/mL"}, {"measurement": "Activity", "setting": "Propionibacterium [11]", "value": 92.3, "unit": "%"}]}
{"smiles": "CC(=O)NC[C@H]1CN(c2ccc(N3CCOCC3)c(F)c2)C(=O)O1", "note": "[LINEZOLID]", "values": [{"measurement": "MIC", "setting": "Clostridioides difficile", "value": 1, "unit": "µg/mL"}, {"measurement": "MIC", "setting": "Clostridium perfringens", "value": 2, "unit": "µg/mL"}, {"measurement": "MIC50", "setting": "Clostridium perfringens", "value": 2, "unit": "µg/mL"}, {"measurement": "MIC90", "setting": "Clostridium perfringens", "value": 4, "unit": "µg/mL"}, {"measurement": "MIC50", "setting": "[Clostridium] innocuum [1]", "value": 4, "unit": "µg/mL"}, {"measurement": "MIC90", "setting": "[Clostridium] innocuum [1]", "value": 8, "unit": "µg/mL"}, {"measurement": "Activity", "setting": "[Clostridium] innocuum [2]", "value": 11, "unit": "%"}, {"measurement": "MIC50", "setting": "[3]", "value": 4, "unit": "µg/mL"}, {"measurement": "MIC90", "setting": "[3]", "value": 8, "unit": "µg/mL"}, {"measurement": "MIC50", "setting": "Clostridium subterminale", "value": 4, "unit": "µg/mL"}, {"measurement": "MIC90", "setting": "Clostridium subterminale", "value": 8, "unit": "µg/mL"}, {"measurement": "MIC50", "setting": "Clostridium tertium", "value": 4, "unit": "µg/mL"}, {"measurement": "MIC90", "setting": "Clostridium tertium", "value": 8, "unit": "µg/mL"}, {"measurement": "MIC", "setting": "Finegoldia magna [4]", "value": 2, "unit": "µg/mL"}, {"measurement": "MIC50", "setting": "Finegoldia magna [4]", "value": 2, "unit": "µg/mL"}, {"measurement": "MIC90", "setting": "Finegoldia magna [4]", "value": 2, "unit": "µg/mL"}, {"measurement": "Activity", "setting": "Finegoldia magna [5]", "value": 0, "unit": "%"}, {"measurement": "MIC50", "setting": "[6]", "value": 1, "unit": "µg/mL"}, {"measurement": "MIC90", "setting": "[6]", "value": 2, "unit": "µg/mL"}, {"measurement": "Activity", "setting": "[7]", "value": 0, "unit": "%"}, {"measurement": "MIC50", "setting": "Parvimonas micra", "value": 1, "unit": "µg/mL"}, {"measurement": "MIC90", "setting": "Parvimonas micra", "value": 2, "unit": "µg/mL"}, {"measurement": "MIC50", "setting": "Anaerococcus prevotii", "value": 1, "unit": "µg/mL"}, {"measurement": "MIC90", "setting": "Anaerococcus prevotii", "value": 2, "unit": "µg/mL"}, {"measurement": "MIC50", "setting": "Peptostreptococcus sp.", "value": 1, "unit": "µg/mL"}, {"measurement": "MIC90", "setting": "Peptostreptococcus sp.", "value": 2, "unit": "µg/mL"}, {"measurement": "MIC", "setting": "Cutibacterium acnes [8]", "value": 0.5, "unit": "µg/mL"}, {"measurement": "MIC50", "setting": "Cutibacterium acnes [8]", "value": 0.5, "unit": "µg/mL"}, {"measurement": "MIC90", "setting": "Cutibacterium acnes [8]", "value": 1, "unit": "µg/mL"}, {"measurement": "Activity", "setting": "Cutibacterium acnes [9]", "value": 0, "unit": "%"}, {"measurement": "MIC", "setting": "Propionibacterium [10]", "value": 0.5, "unit": "µg/mL"}, {"measurement": "MIC50", "setting": "Propionibacterium [10]", "value": 0.5, "unit": "µg/mL"}, {"measurement": "MIC90", "setting": "Propionibacterium [10]", "value": 0.5, "unit": "µg/mL"}, {"measurement": "Activity", "setting": "Propionibacterium [11]", "value": 0, "unit": "%"}]}
